Source: ChEMBL document CHEMBL1142735, “Discovery of a new series of centrally active tricyclic isoxazoles combining serotonin (5-HT) reuptake inhibition with alpha2-adrenoceptor blocking activity” (J Med Chem, 2005)

Tests used:
[1] = molecular target: Sodium-dependent dopamine transporter (Rattus norvegicus, UniProt P23977); assay: Inhibition of [3H]WIN-35428 binding to Dopamine transporter of rat striatum; format: tissue-based
Summary of the method: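 Competition binding using rat striatum membranes incubated with the radioligand under optimized conditions, separated by filtration.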

[2] = molecular target: T1, Adrenergic receptor alpha-1 (Homo sapiens, UniProt P35348+P25100+P35368); assay: Inhibition of [3H]- prazosin binding to alpha-1 adrenergic receptor; format: protein assay
T1 sequence (P35348 whole entry): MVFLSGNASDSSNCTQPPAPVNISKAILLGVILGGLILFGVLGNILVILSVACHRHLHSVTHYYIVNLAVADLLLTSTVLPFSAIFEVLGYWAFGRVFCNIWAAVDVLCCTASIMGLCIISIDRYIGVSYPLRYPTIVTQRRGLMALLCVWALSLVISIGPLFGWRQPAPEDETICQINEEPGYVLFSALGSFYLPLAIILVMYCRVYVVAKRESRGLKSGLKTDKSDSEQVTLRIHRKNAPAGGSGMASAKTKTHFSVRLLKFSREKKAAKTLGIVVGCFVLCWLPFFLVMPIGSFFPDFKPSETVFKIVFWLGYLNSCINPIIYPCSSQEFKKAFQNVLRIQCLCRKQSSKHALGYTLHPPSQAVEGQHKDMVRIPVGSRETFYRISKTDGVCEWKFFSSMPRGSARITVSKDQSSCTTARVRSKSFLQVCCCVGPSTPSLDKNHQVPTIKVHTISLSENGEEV
T1 sequence (P25100 whole entry): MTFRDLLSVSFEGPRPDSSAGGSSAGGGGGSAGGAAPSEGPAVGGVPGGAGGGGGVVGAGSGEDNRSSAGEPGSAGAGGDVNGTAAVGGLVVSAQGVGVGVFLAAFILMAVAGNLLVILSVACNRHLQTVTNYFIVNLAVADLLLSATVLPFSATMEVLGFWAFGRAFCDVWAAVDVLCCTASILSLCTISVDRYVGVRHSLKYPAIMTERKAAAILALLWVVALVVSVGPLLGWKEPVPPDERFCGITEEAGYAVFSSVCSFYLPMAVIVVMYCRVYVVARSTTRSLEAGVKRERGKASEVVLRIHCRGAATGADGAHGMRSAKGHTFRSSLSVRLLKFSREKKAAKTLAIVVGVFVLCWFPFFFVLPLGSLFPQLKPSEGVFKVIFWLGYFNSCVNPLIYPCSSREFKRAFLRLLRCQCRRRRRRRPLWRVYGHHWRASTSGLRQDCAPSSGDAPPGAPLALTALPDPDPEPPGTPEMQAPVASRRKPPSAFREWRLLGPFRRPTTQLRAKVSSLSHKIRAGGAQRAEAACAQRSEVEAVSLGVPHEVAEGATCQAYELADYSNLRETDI
T1 sequence (P35368 whole entry): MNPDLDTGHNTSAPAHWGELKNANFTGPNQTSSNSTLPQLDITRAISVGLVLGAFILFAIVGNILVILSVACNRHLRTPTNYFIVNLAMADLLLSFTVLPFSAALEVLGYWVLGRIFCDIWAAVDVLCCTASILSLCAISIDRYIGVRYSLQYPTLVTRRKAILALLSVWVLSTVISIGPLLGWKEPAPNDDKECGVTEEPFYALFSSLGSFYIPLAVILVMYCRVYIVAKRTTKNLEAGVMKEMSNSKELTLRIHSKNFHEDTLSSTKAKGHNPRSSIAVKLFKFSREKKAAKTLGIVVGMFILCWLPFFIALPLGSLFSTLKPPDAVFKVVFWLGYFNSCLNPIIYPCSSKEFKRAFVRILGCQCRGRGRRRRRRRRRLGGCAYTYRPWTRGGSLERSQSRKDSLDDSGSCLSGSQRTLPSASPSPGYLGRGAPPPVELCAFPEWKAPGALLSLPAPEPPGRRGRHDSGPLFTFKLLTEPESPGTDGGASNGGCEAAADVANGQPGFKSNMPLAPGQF
Summary of the method: (§1)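 Radioligand competition binding on membranes from cell lines carrying the human target, incubated with the labelled ligand under optimized conditions. Separation by filtration, except α1A and D3, which used scintillation proximity assay.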

Rattus norvegicus [3] = assay: Effective dose for PCA-induced 5-HT depletion was determined by oral administration; format: functional
Summary of the method: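 Male Wiga Wistar rats (200 g, n=6 per condition) dosed sc or po (10 mL/kg). At 4 h, frontal cortex removed and extracted with perchloric acid/metabisulfite; 5-HT measured by HPLC-electrochemical detection against a standard curve with dihydroxybenzylamine internal standard. Effect scaled between pCA+vehicle and vehicle+vehicle controls; ED50 from sigmoidal fit.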

[4] = molecular target: Norepinephrine transporter (Rattus norvegicus, UniProt Q9WTR4); assay: Inhibition of [3H]-nisoxetine binding to Norepinephrine transporter from rat cortex
Sequence of Norepinephrine transporter (Q9WTR4 whole entry): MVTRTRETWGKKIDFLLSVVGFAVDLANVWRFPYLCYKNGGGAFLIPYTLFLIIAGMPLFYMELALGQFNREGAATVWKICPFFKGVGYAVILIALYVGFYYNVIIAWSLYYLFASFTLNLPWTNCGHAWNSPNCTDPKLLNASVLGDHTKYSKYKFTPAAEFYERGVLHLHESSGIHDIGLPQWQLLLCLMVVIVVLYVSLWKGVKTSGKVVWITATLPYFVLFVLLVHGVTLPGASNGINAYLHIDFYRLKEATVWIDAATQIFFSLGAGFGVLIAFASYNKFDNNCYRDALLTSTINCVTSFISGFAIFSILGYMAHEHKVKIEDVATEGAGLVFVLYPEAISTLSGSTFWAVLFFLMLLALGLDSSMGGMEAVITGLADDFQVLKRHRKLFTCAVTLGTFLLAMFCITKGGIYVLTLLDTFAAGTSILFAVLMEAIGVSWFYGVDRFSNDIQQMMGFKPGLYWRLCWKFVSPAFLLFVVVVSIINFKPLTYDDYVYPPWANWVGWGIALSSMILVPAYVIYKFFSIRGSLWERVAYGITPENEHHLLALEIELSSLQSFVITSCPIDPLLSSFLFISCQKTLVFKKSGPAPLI
Summary of the method: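 Radioligand competition on rat cortex membranes, incubated under optimized conditions. Stopped by rapid filtration. Ki by Cheng-Prusoff.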

D(3) dopamine receptor = D(3) dopamine receptor (Homo sapiens, UniProt P35462); assay: Inhibition of [125I]-iodosulpiride binding to Dopamine receptor D3
Sequence of D(3) dopamine receptor (P35462 whole entry): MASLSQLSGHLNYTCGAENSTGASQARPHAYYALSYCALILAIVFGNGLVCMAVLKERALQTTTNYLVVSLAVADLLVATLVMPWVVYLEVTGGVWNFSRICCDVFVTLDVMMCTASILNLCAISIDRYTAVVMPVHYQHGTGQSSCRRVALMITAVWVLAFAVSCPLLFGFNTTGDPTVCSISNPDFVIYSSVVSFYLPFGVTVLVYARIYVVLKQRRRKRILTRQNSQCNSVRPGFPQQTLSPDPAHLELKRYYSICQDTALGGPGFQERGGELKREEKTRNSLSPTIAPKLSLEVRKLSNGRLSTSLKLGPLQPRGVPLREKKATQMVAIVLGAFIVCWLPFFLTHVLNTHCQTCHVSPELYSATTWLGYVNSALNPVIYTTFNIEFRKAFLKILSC
Summary of the method: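 Radioligand competition using membranes from a cell line transfected with human D3 receptor, incubated under optimized conditions. Bound ligand read by scintillation proximity assay rather than filtration. Ki by Cheng-Prusoff.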

Rattus norvegicus [5] = assay: Effective dose concentration for antagonism ofpCA-Induced excitation was determined by subcutaneous administration; format: functional; conditions: sc
Summary of the method: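 Male Wistar rats (200-250 g), fasted overnight, given test compound or solvent sc before challenge. Loss of righting induced by medetomidine 0.10 mg/kg iv; reversal means no loss of righting. Excitation induced by pCA 5 mg/10 mL/kg sc and scored 0-3 over 15 min starting 45 min after pCA; inhibition means score <2.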

[6] = molecular target: 5-hydroxytryptamine receptor 7 (Homo sapiens, UniProt P34969); assay: Inhibition of [3H]5-HT binding to 5-hydroxytryptamine 7 receptor; summary of the method: as §1
Sequence of 5-hydroxytryptamine receptor 7 (P34969 whole entry): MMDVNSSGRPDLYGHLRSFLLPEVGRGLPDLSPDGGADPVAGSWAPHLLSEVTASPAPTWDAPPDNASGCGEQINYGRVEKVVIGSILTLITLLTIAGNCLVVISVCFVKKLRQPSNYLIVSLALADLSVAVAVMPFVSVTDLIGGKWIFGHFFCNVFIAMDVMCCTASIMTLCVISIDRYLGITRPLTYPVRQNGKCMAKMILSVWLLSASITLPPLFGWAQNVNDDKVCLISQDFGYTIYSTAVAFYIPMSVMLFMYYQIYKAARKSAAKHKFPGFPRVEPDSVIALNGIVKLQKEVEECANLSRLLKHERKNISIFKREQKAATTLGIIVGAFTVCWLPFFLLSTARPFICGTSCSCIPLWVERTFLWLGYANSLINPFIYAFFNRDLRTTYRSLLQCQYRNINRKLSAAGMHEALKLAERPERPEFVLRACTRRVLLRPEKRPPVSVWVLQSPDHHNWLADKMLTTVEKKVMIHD

Rattus norvegicus [7] = assay: Effective dose for antagonism ofpCA-Induced excitation was determined by oral administration; format: functional
Summary of the method: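 Oral pretreatment of overnight-fasted male Wistar rats (200-250 g), then medetomidine 0.10 mg/kg iv (reversal means no loss of righting) or pCA 5 mg/kg sc (excitation scored 0-3 over 15 min from 45 min after pCA; inhibition means score <2). Doses taken from a geometric series.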

D(4) dopamine receptor = molecular target: T2, D(4) dopamine receptor (Homo sapiens, UniProt P21917); assay: Inhibition of [3H]spiperone binding to Dopamine receptor D4; summary of the method: as §1
T2 sequence (P21917 whole entry): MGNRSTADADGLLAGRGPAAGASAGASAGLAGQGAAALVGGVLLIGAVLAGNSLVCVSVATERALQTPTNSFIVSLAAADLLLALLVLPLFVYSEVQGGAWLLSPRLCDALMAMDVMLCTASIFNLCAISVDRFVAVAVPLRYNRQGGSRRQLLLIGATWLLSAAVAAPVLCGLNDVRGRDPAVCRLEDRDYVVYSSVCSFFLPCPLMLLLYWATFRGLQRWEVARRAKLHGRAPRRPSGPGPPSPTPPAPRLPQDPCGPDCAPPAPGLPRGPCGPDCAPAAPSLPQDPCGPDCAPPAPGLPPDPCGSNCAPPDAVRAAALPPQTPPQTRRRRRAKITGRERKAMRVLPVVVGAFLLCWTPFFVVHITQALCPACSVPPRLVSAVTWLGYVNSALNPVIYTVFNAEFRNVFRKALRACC

D(2) dopamine receptor = D(2) dopamine receptor (Homo sapiens, UniProt P14416); assay: Inhibition of [3H]spiperone binding to Dopamine receptor D2; summary of the method: as §1
Sequence of D(2) dopamine receptor (P14416 whole entry): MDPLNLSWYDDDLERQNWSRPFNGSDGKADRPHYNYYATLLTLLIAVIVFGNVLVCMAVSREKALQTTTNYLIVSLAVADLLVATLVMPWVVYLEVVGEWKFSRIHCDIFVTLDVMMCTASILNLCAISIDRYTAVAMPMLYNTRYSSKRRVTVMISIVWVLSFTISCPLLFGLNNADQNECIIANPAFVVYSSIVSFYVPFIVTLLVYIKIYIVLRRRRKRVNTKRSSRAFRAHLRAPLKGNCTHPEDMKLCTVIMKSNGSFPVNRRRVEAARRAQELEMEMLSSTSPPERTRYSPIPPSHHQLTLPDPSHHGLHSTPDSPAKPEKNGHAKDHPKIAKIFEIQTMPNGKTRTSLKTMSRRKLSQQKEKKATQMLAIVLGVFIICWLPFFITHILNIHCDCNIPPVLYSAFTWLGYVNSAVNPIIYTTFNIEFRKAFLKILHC

Sequence of Sodium-dependent dopamine transporter (P23977 whole entry): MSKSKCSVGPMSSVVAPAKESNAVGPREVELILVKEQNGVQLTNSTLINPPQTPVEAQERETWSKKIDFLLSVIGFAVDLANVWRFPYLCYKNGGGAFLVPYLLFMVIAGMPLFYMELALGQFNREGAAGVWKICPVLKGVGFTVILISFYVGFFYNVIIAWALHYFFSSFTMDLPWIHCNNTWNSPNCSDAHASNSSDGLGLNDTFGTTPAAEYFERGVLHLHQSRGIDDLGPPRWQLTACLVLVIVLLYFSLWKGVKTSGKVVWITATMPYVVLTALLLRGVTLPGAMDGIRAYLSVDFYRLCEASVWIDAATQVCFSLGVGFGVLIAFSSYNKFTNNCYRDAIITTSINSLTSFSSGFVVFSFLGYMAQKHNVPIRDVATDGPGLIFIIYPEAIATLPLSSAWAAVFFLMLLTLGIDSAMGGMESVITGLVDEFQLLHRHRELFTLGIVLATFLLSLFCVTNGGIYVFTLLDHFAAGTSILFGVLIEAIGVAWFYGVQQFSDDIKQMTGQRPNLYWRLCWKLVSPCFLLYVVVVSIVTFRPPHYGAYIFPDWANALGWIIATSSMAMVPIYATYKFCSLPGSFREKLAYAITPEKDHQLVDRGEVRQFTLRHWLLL

| Ki [1] [nM] | Ki [2] [nM] | Ki [4] [nM] | Ki (D(3) dopamine receptor) [nM] | Ki [6] [nM] | Ki (D(4) dopamine receptor) [nM] | Ki (D(2) dopamine receptor) [nM] | Structure (SMILES) | ED50 (Rattus norvegicus [3]) [mg/kg] | ED50 (Rattus norvegicus [5]) [mg/kg] | ED50 (Rattus norvegicus [7]) [mg/kg] |
| --- | --- | --- | --- | --- | --- | --- | --- | --- | --- | --- |
| 515 | > 1000 | 132 | 270 | > 1000 | > 1000 | 959 | COc1cc2c(cc1OC)C1=NO[C@@H](CN3CCN(C/C=C/c4ccccc4)CC3)[C@@H]1CO2 | 1.1 | 0.39 | 5 |
| 368 | > 1000 | 220 | 611 | > 1000 | > 1000 | > 1000 | COc1cc2c(cc1OC)C1=NO[C@@H](CN3CCN(C/C=C(\C)c4ccccc4)CC3)[C@@H]1CO2 | 3.5 | 0.5 | ≥ 2.5 |
| > 1000 | 380 | 177 | 433 | > 1000 | > 1000 | 230 | COc1cc2c(cc1OC)C1=NO[C@@H](CN3CCN(C/C(C)=C/c4ccccc4)CC3)[C@@H]1CO2 | 3.8 |  |  |
| 246 | > 1000 | 33 | 107 | > 1000 | > 1000 | > 1000 | COc1cc2c(cc1OC)C1=NO[C@@H](CN3CCN(Cc4ccc5ccccc5c4)CC3)[C@@H]1CO2 | 2.6 | 0.08 | 5 |
